For orientation: EC50 means the concentration giving half of the maximal effect.

Activity calls are given as the source filed them. No rule for the calls is given here.

In the first assay the target is T1, Toll-like receptor 4 (Mus musculus) (UniProt Q9QUK6).
T1 sequence (whole entry): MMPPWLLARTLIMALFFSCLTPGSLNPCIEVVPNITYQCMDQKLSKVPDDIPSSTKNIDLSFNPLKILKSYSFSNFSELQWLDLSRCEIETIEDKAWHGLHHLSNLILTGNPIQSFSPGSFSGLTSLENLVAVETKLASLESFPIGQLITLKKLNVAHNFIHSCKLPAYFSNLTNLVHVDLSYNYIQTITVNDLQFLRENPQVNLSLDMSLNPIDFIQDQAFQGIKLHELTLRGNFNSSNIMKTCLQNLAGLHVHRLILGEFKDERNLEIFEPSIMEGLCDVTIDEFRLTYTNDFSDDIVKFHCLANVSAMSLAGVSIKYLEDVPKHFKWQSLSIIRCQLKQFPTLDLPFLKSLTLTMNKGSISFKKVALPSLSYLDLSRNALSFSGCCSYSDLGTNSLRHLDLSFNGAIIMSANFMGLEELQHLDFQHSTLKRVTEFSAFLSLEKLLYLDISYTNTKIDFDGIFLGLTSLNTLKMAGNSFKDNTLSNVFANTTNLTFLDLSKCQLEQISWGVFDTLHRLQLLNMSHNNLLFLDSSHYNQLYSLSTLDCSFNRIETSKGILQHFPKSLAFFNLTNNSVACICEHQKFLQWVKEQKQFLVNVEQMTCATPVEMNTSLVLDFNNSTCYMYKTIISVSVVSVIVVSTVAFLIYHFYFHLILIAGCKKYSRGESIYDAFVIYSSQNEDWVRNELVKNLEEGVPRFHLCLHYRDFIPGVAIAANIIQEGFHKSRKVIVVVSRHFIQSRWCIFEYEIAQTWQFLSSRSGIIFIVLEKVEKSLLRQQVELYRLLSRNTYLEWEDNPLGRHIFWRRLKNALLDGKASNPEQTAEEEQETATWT
Nature of the assay: Agonist activity at TLR4 in C57BL/6J mouse macrophages assessed as stimulation of TNFalpha release at 50 uM after 4 hrs by ELISA. The method, boiled down: (§1)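 Peritoneal macrophages from wild-type C57BL/6J mice, collected by PBS lavage and cultured in DMEM/10% FBS at 37 °C, 5% CO2. Seeded at 1 × 10^5 cells/well and treated 4 h with compound in DMSO (0.5% final) beside ultra-pure LPS and DMSO controls. Supernatant TNF-α measured by ELISA; mean of triplicates.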
A general note: An ELISA detects its analyte on a solid surface through an enzyme-linked reagent.
With `COc1ccc(CC[C@H](NC(=O)c2ccc(N)c(CCc3ccc(O)cc3)c2)C(=O)OC(C)(C)C)cc1`, the outcome was Active. In the case of `CCCCCCNC(=O)[C@H](CCc1ccccc1)NC(=O)c1ccc(N)c(CCc2ccc(O)cc2)c1`, the result was Active. With `CN(C(=O)c1ccc(N)c(CCc2ccc(O)cc2)c1)[C@@H](CCc1ccccc1)C(=O)OC(C)(C)C`, the outcome was inactive. For `CC[C@H](N)C(=O)OC(C)(C)C`, the outcome was Active. Same read-out and setting: under `CC(C)(C)OC(=O)[C@H](CCc1ccccc1)NC(=O)c1ccc(N)c(OCCc2ccccc2)c1` stands “inactive”.

With `CCCCCCCNC(=O)[C@H](CCc1ccccc1)NC(=O)c1ccc(N)c(CCc2ccc(O)cc2)c1`, the result was inactive. Take `CCCCCCCCNC(=O)[C@H](CCc1ccccc1)NC(=O)c1ccc(N)c(CCc2ccc(O)cc2)c1`: the result was inactive. As for `CC(C)(C)OC(=O)[C@H](CCc1ccccc1)NC(=O)c1ccc(N)c(OCCc2ccc(O)c(F)c2)c1`, the outcome was inactive.

As for `CC(C)(C)OC(=O)[C@H](CCc1ccccc1)NC(=O)c1ccc(N)c(CCCc2ccc(O)cc2)c1`, the outcome was Active.

In the case of `COc1ccc(CCc2cc(C(=O)N[C@@H](CCc3ccccc3)C(=O)OC(C)(C)C)ccc2N)cc1`, the result was inactive. For `CC(C)(C)OC(=O)[C@H](CCc1ccccc1)NC(=S)c1ccc(N)c(CCc2ccc(O)cc2)c1`, the result was inactive.

Turning to `CC(C)(C)OC(=O)[C@H](CCc1ccccc1)NC(=O)c1ccc(N)c(OCCCc2ccc(O)cc2)c1`, the outcome was inactive. As for `CNc1ccc(C(=O)N[C@@H](CCc2ccccc2)C(=O)OC(C)(C)C)cc1CCc1ccc(O)cc1`, the outcome was inactive. On to `CC(C)(C)OC(=O)[C@H](CCc1ccccc1)NC(=O)c1cc(N)cc(CCc2ccc(O)cc2)c1`, for which the outcome was Active.

For `Cc1ccc(CC[C@H](NC(=O)c2ccc(N)c(CCc3ccc(O)cc3)c2)C(=O)OC(C)(C)C)cc1`, the result was Active. Turning to `CC(C)(C)OC(=O)[C@H](CCc1ccccc1)NC(=O)c1cccc(OCCc2ccc(O)cc2)c1`, the result was inactive. Regarding `CSCC[C@H](N)C(=O)OC(C)(C)C`, the outcome was inactive. Regarding `CC(C)(C)OC(=O)[C@H](CCCCc1ccccc1)NC(=O)c1ccc(N)c(CCc2ccc(O)cc2)c1`, the outcome was inactive. For the compound `COc1ccc(C[C@H](N)C(=O)Nc2ccc(C(=O)N[C@@H](CCc3ccccc3)C(=O)O)cc2OCCc2ccc(O)cc2)cc1`, the result was Active.

On to `CC(C)(C)OC(=O)[C@H](CCc1ccccc1)NC(=O)c1ccc(N)c(OCCCCc2ccc(O)cc2)c1`, for which the outcome was inactive. As to `CC(C)(C)OC(=O)[C@H](CCc1ccccc1)NC(=O)c1cc(CCc2ccc(O)cc2)ccc1N`, the outcome was inactive. `CC(C)(C)OC(=O)[C@H](CCc1ccccc1)NC(=O)c1ccc(N)c(CCc2ccccc2)c1`: the result was inactive.

Consider `CC(=O)Nc1ccc(C(=O)N[C@@H](CCc2ccccc2)C(=O)OC(C)(C)C)cc1CCc1ccc(O)cc1`, for which the outcome was inactive. For the compound `CC(C)(C)OC(=O)[C@H](CCc1ccccc1)NC(=O)c1ccc([N+](=O)[O-])c(OCCc2ccc(O)cc2)c1`, the result was inactive. For `CC(C)C[C@H](N)C(=O)OC(C)(C)C`, the result was Active. Same read-out and setting: next, `CC(C)[C@H](N)C(=O)OC(C)(C)C`: “Active”. In the case of `CC(C)(C)OC(=O)[C@H](CCc1ccccc1)NC(=O)c1ccc(N)c(Cc2ccc(O)cc2)c1`, the outcome was inactive.

For the compound `CC(C)(C)OC(=O)[C@H](CCc1ccccc1)NC(=O)c1ccc(N)c(OCCc2ccc(O)c(Cl)c2)c1`, the result was inactive.

As for `CCCCCCCCCCNC(=O)[C@H](CCc1ccccc1)NC(=O)c1ccc(N)c(CCc2ccc(O)cc2)c1`, the outcome was inactive.

A further assay has as its target T2, Toll-like receptor 4 (Mus musculus, UniProt Q9QUK6).
T2 sequence (Q9QUK6 whole entry): T1 sequence (whole entry)
In words: Agonist activity at TLR4 in C57BL/6J mouse macrophages assessed as stimulation of TNFalpha release after 4 hrs by ELISA. The method, boiled down: as §1
In the case of `COc1ccc(CC[C@H](NC(=O)c2ccc(N)c(CCc3ccc(O)cc3)c2)C(=O)OC(C)(C)C)cc1`, the concentration for a half-maximal effect (EC50) was 22.2 µM.

`Cc1ccc(CC[C@H](NC(=O)c2ccc(N)c(CCc3ccc(O)cc3)c2)C(=O)OC(C)(C)C)cc1`: the EC50 was determined as 21.6 µM.

(Values after ChEMBL document CHEMBL3817776, “Discovery and Structure-Activity Relationships of the Neoseptins: A New Class of Toll-like Receptor-4 (TLR4) Agonists” (J Med Chem, 2016).)
